This excerpt belongs to a sample that is enriched for hits.
ABCG2 block – inhibitors of human ABCG2 transporter, ABCB1 counter-screen; Q9UNQ0; IgMXP3 cells, JC-1 efflux, flow cytometry; inhibition, % at 6.6 µM; 190,000 compounds, 0.1% hits; AID 1325;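 active = inhibition above 80%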;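 also: 0% = DMSO and 100% = nicardipine control wells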
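System: two drug-resistant human cell lines, ABCG2 and ABCB1; controls: nicardipine high and DMSO low controls; times: 10 min exposure at 25 °C with rotation, no wash; detection: flow cytometry of retained JC-1 fluorescence; read-out basis: percent efflux inhibition, scaled nicardipine 100% to DMSO 0%; doses: one concentration, 6.6 µM final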
ABCB1 block – human ABCB1 inhibition, ABCG2 as counter-screen. CCRF-Adr cells, JC-1 efflux, flow cytometry. inhibition, % at 6.6 µM. 190,000 compounds, 0.067% hits; in the data active = inhibition above about 40%;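 also: 0% = vehicle and 100% = reference inhibitor; higher value means more JC-1 retained so stronger ABCB1 efflux block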
GSH fluor – GSH bead compound fluorescence profile. GSH beads flow cytometry, compound fluorescence 488/530 nm; stronger effect = higher value. fluorescence (KMESF) at 10 µM. 190,000 compounds, 0.25% hits. AID 1776; in the data active = fluorescence above about 89;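 also: glutathione beads carrying GST-tagged Bcl family fusion proteins plus one bare bead set; values are compound well signal with DMSO vehicle wells as background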
PKD1 inh – blocks activity of human protein kinase D1; PKD1 kinase fluorescence polarization assay; inhibition, % (no concentration beside the values); 200,000 compounds, 0.056% hits; AID 797
Target sequence (Q15139 whole entry, looked up): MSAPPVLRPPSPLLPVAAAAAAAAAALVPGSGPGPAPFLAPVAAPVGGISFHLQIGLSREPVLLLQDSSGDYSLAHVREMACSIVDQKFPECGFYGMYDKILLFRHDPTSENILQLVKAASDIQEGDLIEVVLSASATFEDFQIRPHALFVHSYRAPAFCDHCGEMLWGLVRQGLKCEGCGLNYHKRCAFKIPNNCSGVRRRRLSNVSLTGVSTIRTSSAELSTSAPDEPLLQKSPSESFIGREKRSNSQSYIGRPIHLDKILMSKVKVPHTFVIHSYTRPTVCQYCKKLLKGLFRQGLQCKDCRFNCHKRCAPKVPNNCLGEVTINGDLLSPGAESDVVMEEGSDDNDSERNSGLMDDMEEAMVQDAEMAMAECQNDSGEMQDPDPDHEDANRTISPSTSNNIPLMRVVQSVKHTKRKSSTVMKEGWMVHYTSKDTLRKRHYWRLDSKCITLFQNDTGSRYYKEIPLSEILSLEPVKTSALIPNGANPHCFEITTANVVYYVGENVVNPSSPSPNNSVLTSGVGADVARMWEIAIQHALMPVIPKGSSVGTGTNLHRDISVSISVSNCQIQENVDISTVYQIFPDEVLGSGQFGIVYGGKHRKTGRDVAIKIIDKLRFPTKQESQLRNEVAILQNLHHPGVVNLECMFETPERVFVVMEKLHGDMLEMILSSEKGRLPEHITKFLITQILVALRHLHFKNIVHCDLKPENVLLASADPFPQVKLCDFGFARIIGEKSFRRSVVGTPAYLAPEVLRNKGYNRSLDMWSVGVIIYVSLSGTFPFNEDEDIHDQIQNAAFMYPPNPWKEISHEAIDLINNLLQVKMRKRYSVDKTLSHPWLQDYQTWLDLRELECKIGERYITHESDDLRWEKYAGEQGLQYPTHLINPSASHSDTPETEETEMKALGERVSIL
Avidin fluor – avidin bead compound fluorescence profile | Avidin beads, compound fluorescence 488/530 nm, flow cytometry; stronger effect = higher value | fluorescence (KMESF) at 10 µM | 220,000 compounds, 0.38% hits; in the data active = fluorescence above about 47
Lmaj promast – inhibitors of Leishmania major promastigote growth; Leishmania major promastigotes, resazurin fluorescence viability; inhibition, % at 10 µM; 200,000 compounds, 9% hits; AID 1063;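 also: promastigotes grown with compound for 44 hours at 28 °C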
Active calls of the source: *. Rule as the data show it, unless noted: active = inhibition above about 50%; inactive = the rest.

`O=c1c2sccc2nc(SCc2ccc([N+](=O)[O-])cc2)n1Cc1ccccn1` gave ABCG2 block 14, ABCB1 block 7, GSH fluor 9, PKD1 inh 8, Avidin fluor 4 and Lmaj promast 63*.
`CC(C)NC(=S)N/N=C/c1c[nH]c2ccccc12` gave ABCG2 block 3, ABCB1 block 0, GSH fluor 9, PKD1 inh -11, Avidin fluor 15 and Lmaj promast 66*.
`CCOc1ccccc1NC(=O)c1ccccc1NS(C)(=O)=O` gave ABCG2 block -1, ABCB1 block 1, GSH fluor 32, PKD1 inh -7, Avidin fluor 6 and Lmaj promast -6.
Screening Cc1nn(-c2ccccc2)c(C)c1NC(=O)COc1ccc2ccccc2c1 returned ABCG2 block 2, ABCB1 block 0, GSH fluor 27, PKD1 inh -4, Avidin fluor 10 and Lmaj promast -4.
Screening Clc1ccccc1Cc1noc(CN2CCN3CCCC3C2)n1 (centres undefined) returned ABCG2 block 3, ABCB1 block 1, GSH fluor 11, PKD1 inh -2, Avidin fluor 4 and Lmaj promast 75*.
CCOCCCNCc1ccc(OCC(=O)N2CCOCC2)c(OC)c1 was read as ABCG2 block 5, ABCB1 block 1, GSH fluor 16, PKD1 inh 3, Avidin fluor 9 and Lmaj promast 0.
`COc1ccc(CCN2C(=O)CC(Cc3ccc(Br)cc3)C2=O)cc1OC` (centres undefined) gave ABCG2 block 11, ABCB1 block 3, GSH fluor 11, PKD1 inh -1, Avidin fluor 18 and Lmaj promast 56*.
Screening C=CCOc1c(Br)cc(CNc2ccc(NC(=O)C(C)C)cc2)cc1OCC returned ABCG2 block 24, ABCB1 block 0, GSH fluor 12, PKD1 inh 1, Avidin fluor 12 and Lmaj promast 97*.
Cc1cc(N2CCN(C)CC2)nc2ccc(NC(=S)NCCCN3CCN(C)CC3)cc12 was read as ABCG2 block 12, ABCB1 block 1, GSH fluor 18, PKD1 inh 2, Avidin fluor 10 and Lmaj promast 3.
For COc1ccc(C(=O)C2CCCN(Cc3nc4ccccc4nc3C)C2)cc1OC (centres undefined) the results were ABCG2 block 2, ABCB1 block 8, GSH fluor 16, PKD1 inh -2, Avidin fluor 6 and Lmaj promast 80*.
Screening N/C(Cc1ccc(Cl)cc1)=N\OC(=O)c1cccc2ccccc12 returned ABCG2 block 5, ABCB1 block 0, GSH fluor 22, PKD1 inh -7, Avidin fluor 6 and Lmaj promast 99*.
`COc1cc(N2CN=c3s/c(=C\c4ccccn4)c(=O)n3C2)cc(OC)c1OC` gave ABCG2 block 1, ABCB1 block 0, GSH fluor 265*, PKD1 inh -12, Avidin fluor 9 and Lmaj promast 0.
Screening CCCCCCCC(=O)N/N=C/c1ccc([N+](=O)[O-])o1 returned ABCG2 block 1, ABCB1 block 0, GSH fluor 20, PKD1 inh -3, Avidin fluor 14 and Lmaj promast 91*.
Screening CCC(C)(C)NC(=O)C(c1ccc(C)o1)N(Cc1cccs1)C(=O)Cn1nnc2ccccc21 (centres undefined) returned ABCG2 block 3, ABCB1 block 3, GSH fluor 21, PKD1 inh -12, Avidin fluor 14 and Lmaj promast 36.
Screening COCCn1nnnc1C(c1cccs1)N1CCN2CCCC2C1 (centres undefined) returned ABCG2 block 1, ABCB1 block 1, GSH fluor 15, PKD1 inh -5, Avidin fluor 8 and Lmaj promast 0.
`O=c1/c(=C/c2ccccn2)sc2n1CN(c1ccccc1)CN=2` gave ABCG2 block 1, ABCB1 block 0, GSH fluor 3, PKD1 inh 7, Avidin fluor 3 and Lmaj promast -2.
`CC(C)OC(=O)/C(=C\c1ccccc1)NC(=O)c1ccccc1` gave ABCG2 block 0, ABCB1 block 0, GSH fluor 22, PKD1 inh -4, Avidin fluor 11 and Lmaj promast -2.
